Experimental data published in ChEMBL document CHEMBL1150564, “Isoterchebulin and 4,6-O-isoterchebuloyl-D-glucose, novel hydrolyzable tannins from Terminalia macroptera” (J Nat Prod, 2001).
Values after ≈ are worked out from the molar mass of the structure shown. Active and inactive are the calls of the source. The rule behind the calls is not given here.

Legend:
Bacillus subtilis = assay: Antibacterial activity against Bacillus subtilis by microdilution assay; type: functional
In short: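 Broth microdilution against B. subtilis, samples serially twofold diluted from a 1024 µg/mL start, two replicates per concentration. MIC recorded. Cefotaxim served as positive control. Afterwards, bacteria treated at the MIC were replated on drug-free HNB agar to tell bacteriostatic from bactericidal action.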

Pseudomonas fluorescens = assay: Antibacterial activity against Pseudomonas fluorescens at 1024 ug/ml; type: functional, organism-based
In short: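 Broth microdilution against P. fluorescens, samples serially twofold diluted from a top concentration of 1024 µg/mL, two replicates per concentration. Cefotaxim served as positive control.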

5637 = assay: Cytotoxicity against human 5637 cells; type: functional; conditions: read-out: LC50 (the source's name)
Biomphalaria glabrata = assay: Molluscicidal activity against Biomphalaria glabrata; type: functional
Caenorhabditis elegans = assay: Nematicidal activity against Caenorhabditis elegans at 100 ug/ml; type: functional, organism-based
In short: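 Caenorhabditis elegans exposed to compound at 50 and 100 µg/mL (n = 60, two replicates per concentration). Scored by increase in worm number and worm movement, graded on a + scale. Pyrantel embonate at 50 µg/mL served as positive control.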

[1] = Toxicity against Oreochromis mossambicus assessed as mortality at 50 ug/ml; type: organism-based; conditions: in vivo, read-out: Activity
In short: (§1)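 Tilapia (Oreochromis mossambicus) exposed to the compound in water at 50 or 75 µg/mL. Read-out is percent fish mortality.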

[2] = Toxicity against Oreochromis mossambicus assessed as mortality at 75 ug/ml; type: organism-based; conditions: in vivo, read-out: Activity; in short: as §1

Row | Compound | MIC (Bacillus subtilis) [µg/mL] | Activity (Pseudomonas fluorescens) | also measured
1 | [H][C@@]12COC(=O)c3cc(O)c(O)c(O)c3Oc3c(O)cc4c(=O)oc5c(O)c(O)c(c6c(=O)oc3c4c56)-c3c(cc(O)c(O)c3O)C(=O)O[C@@]1([H])[C@H](O)[C@@H](O)C(O)O2 (stereo partly drawn) | 8 (≈ 10.2 µM) | – | –
2 | O=C1O[C@H]2[C@H](O)[C@@H](CO)OC(O)[C@@H]2OC(=O)c2cc(O)c(O)c(O)c2-c2c1cc(O)c(O)c2O (stereo partly drawn) | – | inactive | Activity (Bacillus subtilis): inactive; CC50 5637: 84.7 µM
3 | O=C1OC[C@H]2OC(O)[C@H](O)[C@@H](O)[C@@H]2OC(=O)c2cc(O)c(O)c(O)c2-c2c(O)c(O)c3oc(=O)c4cc(O)c(c5oc(=O)c2c3c54)Oc2c1cc(O)c(O)c2O (stereo partly drawn) | – | inactive | –
4 | [H][C@@]12OC(=O)c3cc(O)c(O)c(O)c3-c3c(O)c(O)c4oc(=O)c5cc(O)c(c6oc(=O)c3c4c65)Oc3c(cc(O)c(O)c3O)C(=O)OC[C@@]1([H])OC(O)[C@]1([H])OC(=O)c3cc(O)c(O)c(O)c3-c3c(cc(O)c(O)c3O)C(=O)O[C@@]21[H] (stereo partly drawn) [ISOTERCHEBULIN] | 8 (≈ 7.38 µM) | inactive | LC100 (Biomphalaria glabrata): 60 µg/mL; Activity (Caenorhabditis elegans): Active; mortality at 50 ug/ml [1]: 10%; mortality at 75 ug/ml [2]: 10%
5 | O=C1O[C@H]([C@@H]2OC(=O)c3cc(O)c(O)c(O)c3-c3c(O)c(O)c4oc(=O)c5c(c(O)c(O)c6oc(=O)c3c4c65)-c3c(cc(O)c(O)c3O)C(=O)OC[C@H]2O)[C@@H]2OC(=O)c3c(c(O)c(O)c(O)c3[C@H]2O)-c2c1cc(O)c(O)c2O [PUNICACORTEIN C] | 16 (≈ 14.8 µM) | inactive | CC50 5637: 41.4 µM

Second part, led by results:

Row | MIC (Bacillus subtilis) [µg/mL] | Compound | Activity (Pseudomonas fluorescens) | also measured
6 | 8 (≈ 8.56 µM) | O=C(O[C@H]1C(O)O[C@@H]2COC(=O)c3cc(O)c(O)c(O)c3-c3c(O)c(O)c4oc(=O)c5c(c(O)c(O)c6oc(=O)c3c4c65)-c3c(cc(O)c(O)c3O)C(=O)O[C@H]2[C@@H]1O)c1cc(O)c(O)c(O)c1 (stereo partly drawn) | inactive | –
7 | 2 (≈ 4.39 µM) | CO/N=C(\C(=O)N[C@@H]1C(=O)N2C(C(=O)O)=C(COC(C)=O)CS[C@H]12)c1csc(N)n1 [CEFOTAXIME] | – | –
8 | 32 (≈ 29.5 µM) | O=C1O[C@@H]2[C@@H](OC(=O)c3cc(O)c(O)c(O)c3-c3c1cc(O)c(O)c3O)[C@H](O)O[C@@H]1COC(=O)c3cc(O)c(O)c(O)c3-c3c(O)c(O)c4oc(=O)c5c(c(O)c(O)c6oc(=O)c3c4c65)-c3c(cc(O)c(O)c3O)C(=O)O[C@@H]21 [PUNICALAGIN] | inactive | –
9 | 64 (≈ 58.9 µM) | O=C(OC[C@H]1OC(O)[C@@H]2OC(=O)c3cc(O)c(O)c(O)c3-c3c(cc(O)c(O)c3O)C(=O)O[C@H]2[C@@H]1OC(=O)c1cc(O)c(O)c(O)c1-c1c(O)c(O)c2oc(=O)c3cc(O)c(O)c4oc(=O)c1c2c43)c1cc(O)c(O)c(O)c1 (stereo partly drawn) [TERFLAVIN A] | inactive | –
10 | 64 (≈ 81.6 µM) | O=C(OC[C@H]1OC(O)[C@H](O)[C@@H](O)[C@@H]1OC(=O)c1cc(O)c(O)c(O)c1-c1c(O)c(O)c2oc(=O)c3cc(O)c(O)c4oc(=O)c1c2c43)c1cc(O)c(O)c(O)c1 (stereo partly drawn) [TERFLAVIN B] | inactive | –
